ChEMBL document CHEMBL3808334, “Synthesis and in vitro evaluation of novel triazine analogues as anticancer agents and their interaction studies with bovine serum albumin” (Eur J Med Chem, 2016)

What was measured:
Type in all cases: functional
T47D [1] = assay: Growth inhibition of human T47D cells assessed as cell growth at 10^-5 M incubated for 48 hrs by sulforhodamine B assay; conditions: read-out: Activity
T47D [2] = assay: Growth inhibition of human T47D cells incubated for 48 hrs by sulforhodamine B assay
In short: (§1)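 Cells were plated at 5,000–40,000 per well according to doubling time and preincubated 24 h at 37 °C in 5% CO2; time-zero plates were then TCA-fixed. Five concentrations (10-fold or ½-log dilutions, DMSO stock) were incubated 48 h. Cells were TCA-fixed, stained with 0.4% SRB and read at 515 nm. GI50 was taken where [(Ti−Tz)/(C−Tz)]×100 = 50.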

[3] = Growth inhibition of human DU145 cells assessed as cell growth at 10^-8 M incubated for 48 hrs by sulforhodamine B assay; conditions: DU-145, 48 h, read-out: Activity
In short: (§2)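 Cells seeded at 5,000–40,000/well according to doubling time and preincubated 24 h at 37 °C, 5% CO2. Time-zero plates were TCA-fixed. DMSO concentrate was diluted in medium with 50 µg/ml gentamicin to give five concentrations (10-fold or ½ log steps), then exposed 48 h. Cells were TCA-fixed, stained with 0.4% SRB and read at 515 nm. Percent growth was taken against time-zero and control; GI50, TGI and LC50 derived.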

786-0 [4] = assay: Growth inhibition of human 786-0 cells incubated for 48 hrs by sulforhodamine B assay; conditions: 786-0, 48 h
In short: (§3)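 Five-dose assay: five concentrations from 10-fold or ½-log serial dilutions. Cells are plated at 5,000–40,000 per well according to doubling time, grown 24 h, then exposed 48 h at 37 °C, 5% CO₂. Fixed with cold 50% TCA (final addition) for 60 min at 4 °C and stained with 0.4% SRB in 1% acetic acid. Bound dye is solubilized in 10 mM Tris base and read at 515 nm. GI₅₀ is where [(Ti−Tz)/(C−Tz)]×100 = 50, with a time-zero plate as Tz.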

[5] = Growth inhibition of human HCT116 cells assessed as cell growth at 10^-4 M incubated for 48 hrs by sulforhodamine B assay; conditions: HCT-116, 48 h, read-out: Activity; in short: as §2
KM12 = assay: Growth inhibition of human KM12 cells assessed as cell growth at 10 uM incubated for 48 hrs by sulforhodamine B assay; conditions: KM12, 48 h, read-out: Activity
[6] = Growth inhibition of human COLO205 cells assessed as cell growth at 10^-4 M incubated for 48 hrs by sulforhodamine B assay; conditions: COLO 205, 48 h, read-out: Activity; in short: as §2
[7] = Growth inhibition of human TK10 cells assessed as cell growth at 10^-7 M incubated for 48 hrs by sulforhodamine B assay; conditions: TK-10, 48 h, read-out: Activity
MCF7 = assay: Growth inhibition of human MCF7 cells assessed as cell growth at 10^-6 M incubated for 48 hrs by sulforhodamine B assay; conditions: MCF7, 48 h, read-out: Activity
[8] = Growth inhibition of human SNB75 cells incubated for 48 hrs by sulforhodamine B assay; conditions: SNB-75, 48 h; in short: as §1
[9] = Growth inhibition of human Hs 578T cells assessed as cell growth at 10^-7 M incubated for 48 hrs by sulforhodamine B assay; conditions: read-out: Activity
[10] = Growth inhibition of human HCC2998 cells assessed as cell growth at 10^-7 M incubated for 48 hrs by sulforhodamine B assay; conditions: HCC 2998, 48 h, read-out: Activity; in short: as §2
[11] = Growth inhibition of human HCT116 cells assessed as cell growth at 10^-6 M incubated for 48 hrs by sulforhodamine B assay; conditions: HCT-116, 48 h, read-out: Activity; in short: as §2
A498 = assay: Growth inhibition of human A498 cells assessed as cell growth at 10^-5 M incubated for 48 hrs by sulforhodamine B assay; conditions: A498, 48 h, read-out: Activity; in short: as §3
[12] = Growth inhibition of human SNB19 cells assessed as cell growth at 10^-8 M incubated for 48 hrs by sulforhodamine B assay; conditions: SNB-19, 48 h, read-out: Activity
[13] = Growth inhibition of human IGROV1 cells assessed as cell growth at 10 uM incubated for 48 hrs by sulforhodamine B assay; conditions: IGROV-1, 48 h, read-out: Activity
ACHN = assay: Growth inhibition of human ACHN cells assessed as cell growth at 10 uM incubated for 48 hrs by sulforhodamine B assay; conditions: read-out: Activity
In short: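 One-dose screen at 10 µM final. Cells are plated at 5,000–40,000 per well according to doubling time and preincubated 24 h at 37 °C, 5% CO₂. Compound (DMSO stock diluted in medium with 50 µg/ml gentamicin) is then added for 48 h. Growth percent is read by sulforhodamine B staining, absorbance at 515 nm.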

NCI-H460 = assay: Growth inhibition of human NCI-H460 cells assessed as cell growth at 10^-8 M incubated for 48 hrs by sulforhodamine B assay; conditions: NCI-H460, 48 h, read-out: Activity
[14] = Growth inhibition of human UO31 cells assessed as cell growth at 10^-5 M incubated for 48 hrs by sulforhodamine B assay; conditions: UO-31, 48 h, read-out: Activity
[15] = Growth inhibition of human RPMI8226 cells assessed as cell growth at 10^-5 M incubated for 48 hrs by sulforhodamine B assay; conditions: RPMI-8226, 48 h, read-out: Activity
[16] = Growth inhibition of human SF295 cells assessed as cell growth at 10^-4 M incubated for 48 hrs by sulforhodamine B assay; conditions: SF-295, 48 h, read-out: Activity
SK-MEL-28 = assay: Growth inhibition of human SK-MEL-28 cells assessed as cell growth at 10^-5 M incubated for 48 hrs by sulforhodamine B assay; conditions: SK-MEL-28, 48 h, read-out: Activity
T47D [17] = assay: Growth inhibition of human T47D cells assessed as cell growth at 10^-6 M incubated for 48 hrs by sulforhodamine B assay; conditions: read-out: Activity
786-0 [18] = assay: Growth inhibition of human 786-0 cells assessed as cell growth at 10^-4 M incubated for 48 hrs by sulforhodamine B assay; conditions: 786-0, 48 h, read-out: Activity; in short: as §3
[19] = Growth inhibition of human SF539 cells assessed as cell growth at 10 uM incubated for 48 hrs by sulforhodamine B assay; conditions: SF-539, 48 h, read-out: Activity
[20] = Growth inhibition of human UACC62 cells assessed as cell growth at 10^-7 M incubated for 48 hrs by sulforhodamine B assay; conditions: UACC-62, 48 h, read-out: Activity
[21] = Growth inhibition of human OVCAR4 cells assessed as cell growth at 10^-6 M incubated for 48 hrs by sulforhodamine B assay; conditions: OVCAR-4, 48 h, read-out: Activity
[22] = read-out: LC50 (the source's name)
[23] = read-out: pLC50 (the source's name) (converted)

In the case of Fc1ccc(-c2nc(Nc3ccc(-c4nc5ccccc5[nH]4)cc3)nc(N3CCOCC3)n2)cc1, the growth at 10 µM (T47D [1]) is reported as -50%, the GI50 (T47D [2]; read-out: GI50) is reported as 1.88 µM and the TGI (T47D [2]; read-out: TGI) is reported as 4.32 µM. It also gave a GI50 (T47D [2]; read-out: pGI50 (converted)) of 1.86 µM, a TGI (T47D [2]; read-out: pTGI (converted)) of 4.37 µM and a growth at 0.01 µM [3] of 101%. It also gave a GI50 (786-0 [4]; read-out: GI50) of 1.44 µM, a CC50 (786-0 [4]; [22]) of 7.24 µM and a TGI (786-0 [4]; read-out: TGI) of 3.23 µM. The GI50 (786-0 [4]; read-out: pGI50 (converted)) was 1.45 µM, the CC50 (786-0 [4]; [23]) was 7.24 µM and the TGI (786-0 [4]; read-out: pTGI (converted)) was 3.24 µM. For the same molecule, the growth at 100 µM [5] was -78%, the growth at 10 µM (KM12) was 12.4% and the growth at 100 µM [6] was -57%. The growth at 0.1 µM [7] was 88%, the growth at 1 µM (MCF7) was 85% and the GI50 ([8]; read-out: GI50) was 1.8 µM. The CC50 [8, 22] was greater than 100 µM, the TGI ([8]; read-out: TGI) was 10.5 µM and the GI50 ([8]; read-out: pGI50 (converted)) was 1.82 µM. The CC50 [8, 23] was greater than 100 µM, the TGI ([8]; read-out: pTGI (converted)) was 10.5 µM and the growth at 0.1 µM [9] was 93%. For the same molecule, the growth at 0.1 µM [10] was 95%, the growth at 1 µM [11] was 102% and the growth at 10 µM (A498) was -60%. It also gave a growth at 0.01 µM [12] of 102%, a growth at 10 µM [13] of 33.7% and a growth at 10 µM (ACHN) of 9%. For the same molecule, the growth at 0.01 µM (NCI-H460) was 104%, the growth at 10 µM [14] was -30% and the growth at 10 µM [15] was -17%. It also gave a growth at 100 µM [16] of -35%, a growth at 10 µM (SK-MEL-28) of -49% and a growth at 1 µM (T47D [17]) of 88%. The growth at 100 µM (786-0 [18]) was -68%, the growth at 10 µM [19] was 0.31% and the growth at 0.1 µM [20] was 91%. It also gave a growth at 1 µM [21] of 96%.

Work on c1ccc(-c2nc(Nc3ccc(-c4nc5ccccc5[nH]4)cc3)nc(N3CCOCC3)n2)cc1 yielded a growth at 10 µM (T47D [1]) of -56%, a GI50 (T47D [2]; read-out: GI50) of 1.62 µM and a CC50 (T47D [2]; [22]) of 9.02 µM. It also gave a TGI (T47D [2]; read-out: TGI) of 3.82 µM, a GI50 (T47D [2]; read-out: pGI50 (converted)) of 1.62 µM and a CC50 (T47D [2]; [23]) of 9.12 µM. It also gave a TGI (T47D [2]; read-out: pTGI (converted)) of 3.8 µM, a growth at 0.01 µM [3] of 99% and a GI50 (786-0 [4]; read-out: GI50) of 0.257 µM. It also gave a CC50 (786-0 [4]; [22]) of 4.06 µM, a TGI (786-0 [4]; read-out: TGI) of 1.25 µM and a GI50 (786-0 [4]; read-out: pGI50 (converted)) of 0.257 µM. It also gave a CC50 (786-0 [4]; [23]) of 4.07 µM, a TGI (786-0 [4]; read-out: pTGI (converted)) of 1.26 µM and a growth at 100 µM [5] of -69%. For the same molecule, the growth at 10 µM (KM12) was -76.6%, the growth at 100 µM [6] was -74% and the growth at 0.1 µM [7] was 106%. It also gave a growth at 1 µM (MCF7) of 47%, a GI50 ([8]; read-out: GI50) of 1.64 µM and a CC50 [8, 22] of 6.07 µM. It also gave a TGI ([8]; read-out: TGI) of 3.15 µM, a GI50 ([8]; read-out: pGI50 (converted)) of 1.62 µM and a CC50 [8, 23] of 6.03 µM. For the same molecule, the TGI ([8]; read-out: pTGI (converted)) was 3.16 µM, the growth at 0.1 µM [9] was 94% and the growth at 0.1 µM [10] was 97%. It also gave a growth at 1 µM [11] of 16%, a growth at 10 µM (A498) of -76% and a growth at 0.01 µM [12] of 98%. It also gave a growth at 10 µM [13] of -38.1%, a growth at 10 µM (ACHN) of -58.9% and a growth at 0.01 µM (NCI-H460) of 103%. It also gave a growth at 10 µM [14] of -78%, a growth at 10 µM [15] of -32% and a growth at 100 µM [16] of -71%. It also gave a growth at 10 µM (SK-MEL-28) of -86%, a growth at 1 µM (T47D [17]) of 78% and a growth at 100 µM (786-0 [18]) of -71%. It also gave a growth at 10 µM [19] of -76.8%, a growth at 0.1 µM [20] of 97% and a growth at 1 µM [21] of 93%.
